Data as given in ChEMBL document CHEMBL4251649, “Discovery and optimization of phthalazinone derivatives as a new class of potent dengue virus inhibitors” (Eur J Med Chem, 2018).

Key:
[1] = Cytotoxicity against human HuH7 cells assessed as reduction in cell viability after 48 hrs by MTT assay; type: cell-based, Huh-7
How it was run: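 The Huh7 cells were seeded and treated with compound in the same way as the antiviral assay, and viability was read by MTT reduction. CC50 is the compound concentration that lowered the readout to half of the no-compound control.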

[2] = Selectivity index, CC50 for human HuH7 cells to IC50 for DENV2 D2Y98P; type: toxicity; details: read-out: Ratio CC50/IC50
How it was run: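 SI is calculated as CC50 (MTT cytotoxicity in Huh7) divided by IC50 (qRT-PCR of DENV-2 D2Y98P supernatant RNA, Huh7, MOI 2, 48 h).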

dengue virus type 2 = assay: Antiviral activity against DENV2 D2Y98P infected in human HuH7 cells assessed as inhibition of viral RNA replication incubated for 48 hrs by qRT-PCR method; type: functional, organism-based; details: Huh-7, 48 h
How it was run: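 Huh7 cells (4×10^4/well, 2% FBS DMEM, overnight) infected with DENV-2 D2Y98P at MOI 2 for 2 h, washed, then given compound in fresh medium; after 48 h the supernatant viral genomic RNA was extracted and quantified by one-step qRT-PCR; IC50 and IC90 were taken as 50% and 90% inhibition of RNA replication.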

[3] = Cmax in CD-1 mouse at 10 mg/kg, po; type: ADME, organism-based; design: dose 10 mg/kg, route oral; details: in vivo
How it was run: (§1)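 Male CD-1 mice (18–22 g, n=3/group), fasted 12 h and fed 2 h after dosing, received 10 mg/kg orally. Femoral-vein blood (EDTA) was drawn at 0.25, 0.5, 1, 2, 4, 8 and 24 h. Plasma was mixed with methanol:acetonitrile (1:1) and stored at -20°C. Parameters came from non-compartmental analysis.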

Mus musculus [4] = assay: AUClast in CD-1 mouse at 2 mg/kg, iv; type: ADME, organism-based; design: dose 2 mg/kg, time 0 - last, route intravenous; details: in vivo
How it was run: (§2)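 Male CD-1 mice (18–22 g, n=3/group), fasted 12 h, were given 2 mg/kg IV. Femoral-vein blood (EDTA) was collected at 3 min, 0.25, 0.75, 2, 4, 8 and 24 h. Plasma was mixed with methanol:acetonitrile (1:1), stored at -20°C, and analysed by non-compartmental methods.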

[5] = AUClast in CD-1 mouse at 10 mg/kg, po; type: ADME, organism-based; design: dose 10 mg/kg, time 0 - last, route oral; details: in vivo; how it was run: as §1
Mus musculus [6] = assay: Plasma clearance in CD-1 mouse at 2 mg/kg, iv; type: ADME, organism-based; details: in vivo; how it was run: as §2
Mus musculus [7] = assay: Volume of distribution at steady state in CD-1 mouse at 2 mg/kg, iv; type: ADME, organism-based; details: in vivo; how it was run: as §2
[8] = Tmax in CD-1 mouse at 10 mg/kg, po; type: ADME, organism-based; details: in vivo; how it was run: as §1
[9] = Oral bioavailability in CD-1 mouse at 10 mg/kg; type: ADME, organism-based; details: in vivo; how it was run: as §1
Mus musculus [10] = assay: Half life in CD-1 mouse at 2 mg/kg, iv; type: ADME, organism-based; details: in vivo; how it was run: as §2
[11] = Half life in CD-1 mouse at 10 mg/kg, po; type: ADME, organism-based; details: in vivo; how it was run: as §1

Row | Structure (SMILES) | IC50 (dengue virus type 2) [µM] | IC90 (dengue virus type 2) [µM] | CC50 at 48 h [1] [µM] | selectivity ratio [2] | further results
1 | CN(C)CCCCOC(=O)Nc1ccc(-n2nc(-c3ccc(F)cc3)c3ccccc3c2=O)cc1 | 1.34 | 12.6 | 21.8 | 16.2 | 
2 | CN(C)CCCCOC(=O)Nc1ccc(Cn2nc(-c3cnn(C)c3)c3ccccc3c2=O)cc1 | 6.53 | 43.3 | 55.9 | 8.5 | 
3 | CN(C)CCCCOC(=O)Nc1ccc(Cn2nc(-c3ccccc3C(F)(F)F)c3ccccc3c2=O)cc1 | 1.99 | 3.37 | 35.7 | 18 | 
4 | CN(C)CCCCOC(=O)Nc1ccccc1Cn1nc(-c2ccc(F)cc2)c2ccccc2c1=O | 2.83 | 13.2 | 48.5 | 17.1 | 
5 | CN(C)CCCCOC(=O)Nc1ccc(Cn2nc(-c3ccccc3F)c3ccccc3c2=O)cc1 | 1.32 | 8.79 | 52.5 | 39.8 | 
6 | CN(C)CCCC(=O)Nc1ccc(Cn2nc(-c3ccc(F)cc3)c3ccccc3c2=O)cc1 | 1 | 8.42 | 38.2 | 38.2 | 
7 | CN(C)CCCCOC(=O)Nc1ccc(Cn2nc(-c3ccc(C(F)(F)F)cc3)c3ccccc3c2=O)cc1 | 1.47 | 6.61 | 3.36 | 2.3 | 
8 | CN(C)CCCCOC(=O)Nc1cccc(Cn2nc(-c3ccc(F)cc3)c3ccccc3c2=O)c1 | 0.64 | 4.65 | 8.51 | 13.3 | 
9 | CN(C)CCCCNC(=O)Nc1ccc(Cn2nc(-c3ccc(F)cc3)c3ccccc3c2=O)cc1 |  |  | 46.6 | 10.7 | 
10 | CCCCOC(=O)Nc1ccc(Cn2nc(-c3ccc(F)cc3)c3ccccc3c2=O)cc1 |  |  | 19.5 | 14.3 | 
11 | COc1ccc(-c2nn(Cc3ccc(NC(=O)OCCCCN(C)C)cc3)c(=O)c3ccccc23)cc1 | 1.94 | 5.88 | 20.3 | 10.5 | 
12 | CC(c1ccc(NC(=O)OCCCCN(C)C)cc1)n1nc(-c2ccc(F)cc2)c2ccccc2c1=O (stereo not given) | 1.27 | 5.57 | 15.2 | 11.9 | 
13 | COc1ccccc1-c1nn(Cc2ccc(NC(=O)OCCCCN(C)C)cc2)c(=O)c2ccccc12 | 1.4 | 5.44 | 44.8 | 32 | 
14 | Nc1ccc(Cn2nc(-c3ccc(F)cc3)c3ccccc3c2=O)cc1 | 20 | > 80 | > 80 | > 4 | 
15 | CN(C)CCCCOC(=O)Nc1ccc(Cn2nc(-c3cncnc3)c3ccccc3c2=O)cc1 | 0.6 | 62.4 | 65.3 | 109 | 

Second part, led by results:

Row | IC50 (dengue virus type 2) [µM] | IC90 (dengue virus type 2) [µM] | Structure (SMILES) | CC50 at 48 h [1] [µM] | selectivity ratio [2] | further results
16 | 0.7 | 7.07 | CN(C)CCCCOC(=O)Nc1ccc(Cn2nc(-c3ccc(C#N)cc3)c3ccccc3c2=O)cc1 | 37 | 52.8 | 
17 | 6.32 | 30.2 | CN(C)CCCCOC(=O)Nc1ccc(Cn2nc(-c3cccnc3)c3ccccc3c2=O)cc1 | 68 | 10.7 | 
18 | 5.52 | 12.4 | CN(C)CCCCOC(=O)Nc1ccc(Cn2nc(-c3ccccc3C#N)c3ccccc3c2=O)cc1 | 90.7 | 16.4 | 
19 | 1.72 | 5.09 | CN(C)CCCCOC(=O)Nc1ccc(Cn2nc(-c3cccc(C#N)c3)c3ccccc3c2=O)cc1 | 17.2 | 10 | 
20 | 2.68 | 6.09 | CN(C)CCCCOC(=O)Nc1ccc(Cn2nc(-c3ccccc3)c3ccccc3c2=O)cc1 | 16 | 5.99 | 
21 | 22.9 | 40.9 | CN(C)CCCCOC(=O)Nc1ccc(Cn2nc(-c3ccncc3)c3ccccc3c2=O)cc1 | 62.7 | 2.7 | 
22 | 0.13 | 1.15 | CN(C)CCCCOC(=O)Nc1ccc(Cn2nc(-c3cccc(C(F)(F)F)c3)c3ccccc3c2=O)cc1 | 11.6 | 89.2 | Cmax [3]: 94.5 ng/mL; AUClast (Mus musculus [4]): 505 ng·h/mL; AUC(0-t) [5]: 883 ng·h/mL; CL (Mus musculus [6]): 0.833 mL/min/kg; Vdss (Mus musculus [7]): 17.137 L/kg; Tmax [8]: 8 h; bioavailability [9]: 34.9%; t1/2 (Mus musculus [10]): 4.33 h; half-life [11]: 2.91 h
23 | 0.62 | 4.27 | CN(C)CCCCOC(=O)Nc1ccc(Cn2nc(-c3ccc(F)cc3)c3ccccc3c2=O)cc1 | 19 | 30.7 | 
24 | 0.34 | 1.58 | COc1cccc(-c2nn(Cc3ccc(NC(=O)OCCCCN(C)C)cc3)c(=O)c3ccccc23)c1 | 17.6 | 51.8 | 
25 | 1.51 | 8.24 | CN(C)CCCCOC(=O)Nc1ccc(Cn2nc(-c3cccc(F)c3)c3ccccc3c2=O)cc1 | 37.4 | 24.7 | 
